Source: PubChem BioAssay
IMP-1 inhibitor: blocks Pseudomonas aeruginosa IMP-1 metallo-beta-lactamase | purified IMP-1, nitrocefin hydrolysis, epi-absorbance fluorescence | inhibition, % at 5.6 µM | 290,000 compounds, 0.45% hits | AID 1556;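 active = inhibition above the mean plus 3 SD of all compounds in the same screening run, cut at about 4.5% in these data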;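 also: 0% = IMP-1 with DMSO and 100% = DMSO wells lacking enzyme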
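assay system = purified recombinant IMP-1 metallo-beta-lactamase enzyme | schedule = 15 min preincubation plus 25 min reaction at 25 °C | signal = Epi-absorbance fluorescence, 480 nm excitation, 530 nm emission | read-out basis = percent inhibition from optical density relative to buffer-blank wells | controls = IMP-1 with DMSO as 0%, enzyme-free DMSO as 100%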
aSyn UTR inh: MLPCN primary screen, SNCA 5' untranslated region; alpha-synuclein 5'UTR reporter, inhibitor activity; inhibition, % (tested at 7.5 µM); 300,000 compounds, 0.82% hits; AID 1813; in the data active = inhibition above about 60%;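 also: H4 neuroglioblastoma cells stably carrying SNCA 5'UTR luciferase fusion; 0% = DMSO wells and 100% = positive control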
Mdm2 MdmX PPI: inhibitors of human Mdm2/MdmX interaction. SaOS-2 split-luciferase Mdm2/MdmX complementation, luminescence. inhibition, % at 8 µM. 330,000 compounds, 3% hits. O15151+Q00987;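 active = inhibition of at least 50% at 8 µM in the primary screen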
Target sequence (O15151 whole entry, looked up): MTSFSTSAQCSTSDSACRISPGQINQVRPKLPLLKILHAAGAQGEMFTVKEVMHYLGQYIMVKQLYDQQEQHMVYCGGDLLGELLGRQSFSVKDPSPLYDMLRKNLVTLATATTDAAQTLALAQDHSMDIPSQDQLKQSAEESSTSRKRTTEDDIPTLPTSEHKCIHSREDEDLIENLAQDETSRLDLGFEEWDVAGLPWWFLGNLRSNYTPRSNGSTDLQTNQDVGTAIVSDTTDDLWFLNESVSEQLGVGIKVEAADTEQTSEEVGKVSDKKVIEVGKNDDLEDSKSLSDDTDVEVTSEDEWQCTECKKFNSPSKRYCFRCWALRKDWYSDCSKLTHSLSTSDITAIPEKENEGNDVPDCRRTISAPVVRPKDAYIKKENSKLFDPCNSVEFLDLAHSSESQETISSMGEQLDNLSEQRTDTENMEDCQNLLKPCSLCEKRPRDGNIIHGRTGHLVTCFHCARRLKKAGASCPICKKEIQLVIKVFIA
Target sequence (Q00987 whole entry, looked up): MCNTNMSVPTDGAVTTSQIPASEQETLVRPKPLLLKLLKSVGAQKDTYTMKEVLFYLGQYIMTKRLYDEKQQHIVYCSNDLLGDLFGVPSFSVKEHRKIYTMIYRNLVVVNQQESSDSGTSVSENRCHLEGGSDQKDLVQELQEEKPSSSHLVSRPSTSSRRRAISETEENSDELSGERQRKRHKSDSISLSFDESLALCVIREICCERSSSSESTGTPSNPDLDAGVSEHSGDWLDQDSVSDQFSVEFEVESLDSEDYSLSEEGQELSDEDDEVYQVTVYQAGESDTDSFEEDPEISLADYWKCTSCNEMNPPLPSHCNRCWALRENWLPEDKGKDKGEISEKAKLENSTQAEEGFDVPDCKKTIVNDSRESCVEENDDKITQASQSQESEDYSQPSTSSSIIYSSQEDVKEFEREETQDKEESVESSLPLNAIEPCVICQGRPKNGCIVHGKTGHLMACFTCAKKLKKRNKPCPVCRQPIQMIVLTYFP
VIM-2 inhibitor: inhibitors of Pseudomonas aeruginosa VIM-2 metallo-beta-lactamase; purified VIM-2, nitrocefin hydrolysis, epi-absorbance fluorescence; inhibition, % at 5.6 µM; 290,000 compounds, 0.89% hits;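 active = inhibition above the mean of all tested compounds plus 3 SD, cutoff set per screening run, cut at about 7.5% in these data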;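 also: red hydrolysis product quenches plate fluorescence so inhibitors raise well fluorescence; 0% = enzyme with DMSO and 100% = DMSO without enzyme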
Jurkat NFkB inh: inhibitors of the PMA/ionomycin-induced NF-kB reporter in Jurkat cells. PMA/ionomycin-induced NF-kB luciferase reporter, luminescence. 330,000 compounds, 0.53% hits. inhibition, % at 4 µM. AID 435003; in the data active = inhibition above about 50%
697 NFkB inh: inhibitors of the PMA/ionomycin-induced NF-kB reporter in 697 B cells | 697 B-cell NF-kB luciferase reporter, 16 h | inhibition, % at 4 µM | 330,000 compounds, 0.33% hits; in the data active = inhibition above about 35%
Mdm2 MdmX conf: confirmation of human Mdm2/MdmX interaction inhibitors; shares compounds with Mdm2 MdmX PPI; Mdm2-MdmX binding, luminescent assay; inhibition, % at 8 µM; 10,000 compounds, 55% hits; AID 489028; in the data active = inhibition above about 40%
FLuc counter: inhibits full-length luciferase, flagging false Mdm2/MdmX hits | shares compounds with Mdm2 MdmX PPI | SaOS-2 full-length luciferase counterscreen, luminescence | inhibition, % at 8 µM | 6,200 compounds, 77% hits | AID 504607;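 active = mean inhibition at 8 µM reaching about 37%, which flags the compound as non-specific, limit read from the data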;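 also: p53-null SaOS-2 cells with luciferase driven by a doxycycline-inducible promoter; compound on cells about two nights before reading with doxycycline added after day one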
* hit, by the source's call. Hits are enriched below; roughly 4.7% of the tested compounds scored in any of these assays.

Results for O=C(NCc1ccco1)c1nc2c(nnn2Cc2ccccc2Cl)c(=O)[nH]1 ?
IMP-1 inhibitor: -3; aSyn UTR inh: 33; Mdm2 MdmX PPI: 88*; VIM-2 inhibitor: -4; Jurkat NFkB inh: 0; 697 NFkB inh: 21; Mdm2 MdmX conf: 93*; FLuc counter: 21

Results for CCN1/C(=C/C(C)=O)Sc2ccc(OC)cc21 ?
IMP-1 inhibitor: -5; aSyn UTR inh: 9; Mdm2 MdmX PPI: 24; VIM-2 inhibitor: -4; Jurkat NFkB inh: -4; 697 NFkB inh: 8

Results for Cc1ccc(S(=O)(=O)NCc2ccccn2)c(C)c1C ?
IMP-1 inhibitor: -2; aSyn UTR inh: -9; Mdm2 MdmX PPI: -16; VIM-2 inhibitor: -1; Jurkat NFkB inh: -20; 697 NFkB inh: -41

Results for COc1cc(NC(=O)c2cccs2)ccc1NC(=O)c1cc2ccccc2o1 ?
IMP-1 inhibitor: -1; aSyn UTR inh: -14; Mdm2 MdmX PPI: 89*; VIM-2 inhibitor: 2; Jurkat NFkB inh: 4; 697 NFkB inh: -15; Mdm2 MdmX conf: 52*; FLuc counter: 117*

Results for Cc1ccccc1-c1nc(CN2CCC(C(=O)NCCCN3CCCC3)CC2)c(C)o1 ?
IMP-1 inhibitor: 0; aSyn UTR inh: -33; Mdm2 MdmX PPI: 44; VIM-2 inhibitor: -2; Jurkat NFkB inh: 0; 697 NFkB inh: -8

Results for O=C(CCCc1ccccc1)NC12CC3CC(CC(C3)C1)C2 ?
IMP-1 inhibitor: -4; aSyn UTR inh: -151; Mdm2 MdmX PPI: -165; VIM-2 inhibitor: -3; Jurkat NFkB inh: -123; 697 NFkB inh: -149

What do the screens show for `NC(=S)n1[nH]c(-c2ccc([N+](=O)[O-])cc2)c(N=Nc2cccc(Cl)c2)c1=O`?
IMP-1 inhibitor: -1; aSyn UTR inh: 12; Mdm2 MdmX PPI: 97*; VIM-2 inhibitor: -3; Jurkat NFkB inh: 4; 697 NFkB inh: 8; Mdm2 MdmX conf: 91*; FLuc counter: 40*

What do the screens show for `N#Cc1ccc(NC(=O)Nc2cccc(C#N)c2)cc1`?
IMP-1 inhibitor: -2; aSyn UTR inh: -33; VIM-2 inhibitor: -1

How did O=C(Cc1cccc2ccccc12)NN1C(=O)CSC1=S do in these assays?
IMP-1 inhibitor: 0; aSyn UTR inh: 26; Mdm2 MdmX PPI: 2; VIM-2 inhibitor: -3; Jurkat NFkB inh: 11; 697 NFkB inh: 17

How did Cc1ccc(C(=O)NCCCNC(=O)Cc2ccc(Cl)cc2)cn1 do in these assays?
aSyn UTR inh: 2; Mdm2 MdmX PPI: -8; Jurkat NFkB inh: 0; 697 NFkB inh: 2

Results for N#C/C(=C(/O)COC(=O)CCC1CCCCC1)c1nc2ccccc2[nH]1 ?
IMP-1 inhibitor: -3; aSyn UTR inh: 6; Mdm2 MdmX PPI: 66*; VIM-2 inhibitor: -6; Jurkat NFkB inh: 9; 697 NFkB inh: -19; Mdm2 MdmX conf: 6

How did C=CCn1c(=O)c(C(=O)Nc2ccc(C)cn2)c(O)c2ccccc21 do in these assays?
IMP-1 inhibitor: 0; aSyn UTR inh: -29; Mdm2 MdmX PPI: 12; VIM-2 inhibitor: 1; Jurkat NFkB inh: -7; 697 NFkB inh: -28

Results for O=C(CSc1nc2c(sc3ccccc32)c(=O)n1CCCN1CCOCC1)NC1CCCC1 ?
IMP-1 inhibitor: -2; aSyn UTR inh: -20; Mdm2 MdmX PPI: -5; VIM-2 inhibitor: -2; Jurkat NFkB inh: -7; 697 NFkB inh: 2

How did O=C(NCC(c1cccs1)N1CCOCC1)c1cn(-c2ccccc2)nc1-c1ccc(Cl)cc1 (configuration not stated) do in these assays?
aSyn UTR inh: 9; Mdm2 MdmX PPI: 63*; Jurkat NFkB inh: 5; 697 NFkB inh: -22; Mdm2 MdmX conf: 25

How did O=C(Nc1cccc(Cl)c1)Nc1nnc(CC2=CCCCC2)s1 do in these assays?
IMP-1 inhibitor: -2; aSyn UTR inh: -5; Mdm2 MdmX PPI: 80*; VIM-2 inhibitor: -2; Jurkat NFkB inh: -11; 697 NFkB inh: -5; Mdm2 MdmX conf: 43*; FLuc counter: 88*

How did COc1ccccc1NC(=O)N(Cc1ccco1)Cc1cc2cc(C)cc(C)c2[nH]c1=O do in these assays?
IMP-1 inhibitor: 1; aSyn UTR inh: -13; Mdm2 MdmX PPI: 53*; VIM-2 inhibitor: 1; Jurkat NFkB inh: 13; 697 NFkB inh: 14; Mdm2 MdmX conf: 37

How did CC(=O)c1ccc(NC(=O)COC(=O)c2c3c(nc4ccccc24)/C(=C\c2cccs2)CCC3)cc1 do in these assays?
IMP-1 inhibitor: -3; aSyn UTR inh: 13; Mdm2 MdmX PPI: 66*; VIM-2 inhibitor: -3; Jurkat NFkB inh: 12; 697 NFkB inh: 2; Mdm2 MdmX conf: 35

Results for Cc1cccc(C)c1NC(=O)CN1CCN(CCCC(c2ccc(F)cc2)c2ccc(F)cc2)CC1 ?
Mdm2 MdmX PPI: 60*; Jurkat NFkB inh: 11; 697 NFkB inh: -12; Mdm2 MdmX conf: 44*; FLuc counter: 74*

How did COc1cccc(-n2c(CN3CCN(c4ccccc4)CC3)nc3ccc([N+](=O)[O-])cc3c2=O)c1 do in these assays?
IMP-1 inhibitor: -2; aSyn UTR inh: 0; Mdm2 MdmX PPI: -14; VIM-2 inhibitor: -3; Jurkat NFkB inh: 3; 697 NFkB inh: -8

How did CS(=O)(=O)c1ccc2nc(NC(=O)Nc3cccc(Cl)c3)sc2c1 do in these assays?
IMP-1 inhibitor: -1; aSyn UTR inh: -85; Mdm2 MdmX PPI: 92*; VIM-2 inhibitor: -2; Jurkat NFkB inh: -44; 697 NFkB inh: -67; Mdm2 MdmX conf: 64*; FLuc counter: 77*

What do the screens show for `Cc1[nH]c2c(ccc3ccccc32)c1C1C(CCN)C1(C)C` (configuration not stated)?
IMP-1 inhibitor: 0; aSyn UTR inh: -19; Mdm2 MdmX PPI: 61*; VIM-2 inhibitor: -1; Jurkat NFkB inh: 5; 697 NFkB inh: 11; Mdm2 MdmX conf: 40*; FLuc counter: 77*

What do the screens show for `COc1cc(NC(=S)N2CCN(C(c3ccccc3)c3ccccc3)CC2)cc(OC)c1`?
IMP-1 inhibitor: -3; aSyn UTR inh: -13; Mdm2 MdmX PPI: 67*; VIM-2 inhibitor: -3; Jurkat NFkB inh: 2; 697 NFkB inh: -5; Mdm2 MdmX conf: 29

Results for CN(C)CCCNc1nc(-c2ccccc2)nc2ccccc12 ?
IMP-1 inhibitor: -6; aSyn UTR inh: -8; Mdm2 MdmX PPI: 10; VIM-2 inhibitor: 3; Jurkat NFkB inh: -15; 697 NFkB inh: -10
